From ChEMBL document CHEMBL2086248, “Synthesis of some novel 1-(2-naphthyl)-2-(imidazol-1-yl)ethanone oxime ester derivatives and evaluation of their anticonvulsant activity” (Eur J Med Chem, 2012)
Active and inactive are the calls of the source.

What was measured:
Mus musculus [1] = assay: Neurotoxicity in mouse assessed as motor impairment at 30 mg/kg, ip after 0.5 hrs by rotarod test; assay type: toxicity, organism-based; set-up: dose 30 mg/kg, route intraperitoneal; conditions: in vivo
Summary of the method: (§1)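 Swiss albino mice (20-24 g) were dosed ip with a suspension in 30% aqueous PEG 400 and tested 0.5 h or 4 h later. They were placed on a knurled wooden rod 1 inch in diameter, rotating at 6 rpm. Toxicity meant failure to stay on the rod for at least 1 min in each of three trials. Scored as number toxic/number tested (4 mice at 0.5 h, 2 at 4 h).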

Mus musculus [2] = assay: Neurotoxicity in mouse assessed as motor impairment at 100 mg/kg, ip after 0.5 hrs by rotarod test; assay type: toxicity, organism-based; set-up: dose 100 mg/kg, route intraperitoneal; conditions: in vivo; summary of the method: as §1
Mus musculus [3] = assay: Neurotoxicity in mouse assessed as motor impairment at 30 mg/kg, ip after 4 hrs by rotarod test; assay type: toxicity, organism-based; set-up: dose 30 mg/kg, route intraperitoneal; conditions: in vivo; summary of the method: as §1
Mus musculus [4] = assay: Neurotoxicity in mouse assessed as motor impairment at 100 mg/kg, ip after 4 hrs by rotarod test; assay type: toxicity, organism-based; set-up: dose 100 mg/kg, route intraperitoneal; conditions: in vivo; summary of the method: as §1
Mus musculus [5] = assay: Neurotoxicity in mouse assessed as mortality at 300 mg/kg, ip after 0.5 hrs by rotarod test; assay type: toxicity, organism-based; set-up: dose 300 mg/kg, route intraperitoneal; conditions: in vivo
Mus musculus [6] = assay: Neurotoxicity in mouse assessed as mortality at 300 mg/kg, ip after 4 hrs by rotarod test; assay type: toxicity, organism-based; set-up: dose 300 mg/kg, route intraperitoneal; conditions: in vivo
Mus musculus [7] = assay: Anticonvulsant activity in mouse assessed as protection against maximal electroshock-induced seizures at 30 mg/kg, ip after 0.5 hrs; assay type: functional, organism-based; set-up: dose 30 mg/kg
Summary of the method: (§2)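 Swiss albino mice (20-24 g) received an ip suspension in 30% aqueous PEG 400 and were tested 0.5 h and 4 h after dosing. Shock was delivered through corneal electrodes from a constant current unit, with 0.9% saline dropped into the eyes first. Protection meant abolition of the hind limb tonic extension. Scored as number protected/number tested, one mouse per dose and time.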

Mus musculus [8] = assay: Anticonvulsant activity in mouse assessed as protection against maximal electroshock-induced seizures at 100 mg/kg, ip after 0.5 hrs; assay type: functional, organism-based; set-up: dose 100 mg/kg; summary of the method: as §2
Mus musculus [9] = assay: Anticonvulsant activity in mouse assessed as protection against maximal electroshock-induced seizures at 300 mg/kg, ip after 0.5 hrs; assay type: functional, organism-based; set-up: dose 300 mg/kg; summary of the method: as §2
Mus musculus [10] = assay: Anticonvulsant activity in mouse assessed as protection against maximal electroshock-induced seizures at 30 mg/kg, ip after 4 hrs; assay type: functional, organism-based; set-up: dose 30 mg/kg; summary of the method: as §2
Mus musculus [11] = assay: Anticonvulsant activity in mouse assessed as protection against maximal electroshock-induced seizures at 100 mg/kg, ip after 4 hrs; assay type: functional, organism-based; set-up: dose 100 mg/kg; summary of the method: as §2
Mus musculus [12] = assay: Anticonvulsant activity in mouse assessed as protection against maximal electroshock-induced seizures at 300 mg/kg, ip after 4 hrs; assay type: functional, organism-based; set-up: dose 300 mg/kg; summary of the method: as §2
Mus musculus [13] = assay: Anticonvulsant activity in mouse assessed as protection against subcutaneous pentylenetetrazole-induced seizures at 30 mg/kg, ip after 0.5 hrs; assay type: functional, organism-based; set-up: dose 30 mg/kg
Summary of the method: (§3)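 Swiss albino mice (20-24 g) were dosed ip with a suspension in 30% aqueous PEG 400 and challenged 0.5 h or 4 h later. Protection meant no threshold seizure (clonic spasms lasting at least 5 s). Scored as number protected/number tested, one mouse per dose and time.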

Mus musculus [14] = assay: Anticonvulsant activity in mouse assessed as protection against subcutaneous pentylenetetrazole-induced seizures at 100 mg/kg, ip after 0.5 hrs; assay type: functional, organism-based; set-up: dose 100 mg/kg; summary of the method: as §3
Mus musculus [15] = assay: Anticonvulsant activity in mouse assessed as protection against subcutaneous pentylenetetrazole-induced seizures at 300 mg/kg, ip after 0.5 hrs; assay type: functional, organism-based; set-up: dose 300 mg/kg; summary of the method: as §3
Mus musculus [16] = assay: Anticonvulsant activity in mouse assessed as protection against subcutaneous pentylenetetrazole-induced seizures at 30 mg/kg, ip after 4 hrs; assay type: functional, organism-based; set-up: dose 30 mg/kg; summary of the method: as §3
Mus musculus [17] = assay: Anticonvulsant activity in mouse assessed as protection against subcutaneous pentylenetetrazole-induced seizures at 100 mg/kg, ip after 4 hrs; assay type: functional, organism-based; set-up: dose 100 mg/kg; summary of the method: as §3
Mus musculus [18] = assay: Neurotoxicity in mouse assessed as motor impairment at 300 mg/kg, ip after 0.5 hrs by rotarod test; assay type: toxicity, organism-based; set-up: dose 300 mg/kg, route intraperitoneal; conditions: in vivo; summary of the method: as §1
Mus musculus [19] = assay: Neurotoxicity in mouse assessed as motor impairment at 300 mg/kg, ip after 4 hrs by rotarod test; assay type: toxicity, organism-based; set-up: dose 300 mg/kg, route intraperitoneal; conditions: in vivo; summary of the method: as §1
Mus musculus [20] = assay: Anticonvulsant activity in mouse assessed as protection against subcutaneous pentylenetetrazole-induced seizures at 300 mg/kg, ip after 4 hrs; assay type: functional, organism-based; set-up: dose 300 mg/kg; summary of the method: as §3

Compound	Activity (Mus musculus [1])	Activity (Mus musculus [2])	Activity (Mus musculus [3])	Activity (Mus musculus [4])	Activity (Mus musculus [5])	Activity (Mus musculus [6])	Activity (Mus musculus [7])	Activity (Mus musculus [8])	Activity (Mus musculus [9])	Activity (Mus musculus [10])	Activity (Mus musculus [11])	Activity (Mus musculus [12])	Activity (Mus musculus [13])	Activity (Mus musculus [14])	Activity (Mus musculus [15])	Activity (Mus musculus [16])	Activity (Mus musculus [17])	Activity (Mus musculus [18])	Activity (Mus musculus [19])	Activity (Mus musculus [20])
O=C(CCC(=O)c1ccccc1)O/N=C(\Cn1ccnc1)c1ccc2ccccc2c1	Non-toxic	Non-toxic	Non-toxic	Non-toxic	Toxic	Toxic	Active	Active	inactive	Active	Active	inactive	inactive	inactive	inactive	inactive	inactive			
O=C(O/N=C(\Cn1ccnc1)c1ccc2ccccc2c1)c1cccc(Cl)c1	Non-toxic	Non-toxic	Non-toxic	Non-toxic			inactive	Active	Active	inactive	Active	Active	inactive	inactive	inactive	inactive	inactive	Non-toxic	Non-toxic	inactive
